A short description of assay [1]: S. cerevisiae growth inhibition in permissive medium (OD615), pilot counter-assay for S. cerevisiae lifespan shortening project, permissive growth control (AID 705). The following applies: OD615, 24 h, at 10 µM, stronger effect = higher value. Summed up: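 System: S. cerevisiae with engineered DeaD lifespan system / Measured by: absorbance (optical density) at 615 nm / Read-out: reduction in yeast growth (OD615) / Times: 4 h cell pre-growth, 24 h exposure at 30 °C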

The nature of assay [2]: S. cerevisiae growth inhibition in restrictive medium, OD615, pilot screen, restrictive growth control, yeast lifespan reduction project (AID 706;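 active = growth inhibition above a set limit, 3 SD over mean compound inhibition, in both replicates, cut at about 43% in these data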;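 note: modified DeaD lifespan yeast strain shifted to restrictive glucose medium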). Conditions: OD615, 48 h, at 10 µM, stronger effect = higher value. Summed up: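 System: Engineered S. cerevisiae DeaD strain | Buffer or medium: Glucose-based CSMM-D restrictive medium | Schedule: 4 h pre-incubation, 48 h exposure at 30 °C | Technique: Optical density at 615 nm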

Assay [3] in a line: doxorubicin toxicity protection in MRP-1 cells – H69AR cells, CellTiter-Glo, duplicate, MRP-1 activator project, pilot screen (AID 807;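 active = viability increase at or above a cutoff of the median across tested compounds plus 3 SD, cut at about 8.5% in these data, passing the limit was not always enough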;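 note: compound pretreatment 18-22 h then 72 h combined with doxorubicin; 0% = doxorubicin alone and 100% = vehicle without doxorubicin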). Conditions: H69AR viability with doxorubicin, CellTiter-Glo luminescence; at 10 µM; stronger effect = higher value.
The nature of assay [4]: viability of HCT116 without oncogenic beta-catenin – human colon tumor cells, pilot screen (AID 823;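 active = cell viability at or below a set limit in both duplicate runs, the limit being the all-compound median minus 4 SD, cut at about 23% in these data, passing the limit was not always enough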;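 note: 0% = wells killed by 20 µM Hyamine and 100% = untreated DMSO cell wells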). The following applies: HCT116 beta-catenin knockout viability, CellTiter-Glo, 60 h; at 10 µM; stronger effect = lower value.
Assay [5] is described as follows: RAM pathway blockade in budding yeast – dse1pr::URA3 reporter, 5-FOA selection, pilot screen (AID 869;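 active = inhibition over a set limit, the all-compound mean plus 3 SD, in both replicate runs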;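 note: 0% = DMSO wells with no growth and 100% = 10 µM 1-NA-PP1 with full growth; RAM network block rescues cells from 5-FOA so hits raise OD615 growth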). Conditions: S. cerevisiae dse1pr::URA3 5-FOA growth, OD615, 2 d; at 10 µM; stronger effect = higher value; strain carries analog-sensitive mutant Cbk1 kinase.
A short description of assay [6]: RAM signaling pathway blockade in yeast – S. cerevisiae, Pdr1DBD-CYC8 efflux-inhibited sensitized strain, primary screen (AID 1298;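 active = RAM network inhibition above 8.4% in each of two replicates, 3 SD over the compound average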;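 note: 0% = DMSO untreated cells without growth and 100% = 10 µM 1-NA-PP1 full growth; higher means more yeast growth rescued from 5-FOA killing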). The following applies: S. cerevisiae cbk1-as DSE1-URA3 strain, 5-FOA growth OD615, 2 d; at 50 µM; stronger effect = higher value.

Unmarked numbers belong to inactive results. Inconclusive results are not listed. Active and inactive are the calls of the source.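 Rule for the calls, unless noted: active = growth inhibition above 25% in both replicates, a cutoff set 3 SD above the mean; inconclusive = above 25% in only one replicate; inactive = the rest.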

As to `CCCn1c(CNC(=O)Cc2ccccc2)nc2ccccc21`, the growth inhibition in assay [1] is 4.79%; in assay [2], 4.86%. Further, the viability increase in assay [3] was -0.37%. Moreover, in assay [4], the viability is 106%. Also, the inhibition in assay [5] is 2.26%. Moreover, the RAM network inhibition in assay [6] is 2.59%.

With `C=C(C)Cn1c(CCCNC(=O)CCC)nc2ccccc21`, the growth inhibition in assay [1] was -14.9%; in assay [2] it was 7.12%. The viability increase in assay [3] is -0.37%. Also, the viability in assay [4] was 94.7%. The inhibition in assay [5] was -0.295%. For the same compound, the RAM network inhibition in assay [6] was 1.57%.

With `CCCC(=O)Nc1cc(C)c(NC(=O)Cc2ccccc2)cn1`, the growth inhibition was 2.84% in assay [1] and 6.81% in assay [2]. In addition, the viability increase in assay [3] is -1.76%. The viability in assay [4] was 98.2%. The inhibition in assay [5] was 0.135%. Further, the RAM network inhibition in assay [6] is 2.84%.

In the case of `C=CCOC(=O)CCCC(=O)NC1CCCCC1`, the growth inhibition in assay [1] is -26.9%; in assay [2], 5.64%. In addition, in assay [3], the viability increase was -0.4%. For the same compound, the viability in assay [4] is 95.6%. Besides, in assay [5], the inhibition is 1.58%. The RAM network inhibition in assay [6] was 4.88%.

Turning to `Cc1ccc(S(=O)(=O)c2nc(-c3cccs3)oc2SCC(N)=O)cc1`, the growth inhibition in assay [1] is -8.57%; in assay [2], 10.4%. The viability increase in assay [3] is -2.87%. In addition, in assay [4], the viability is 106%. Moreover, the inhibition in assay [5] was -0.475%. For the same compound, in assay [6], the RAM network inhibition was 3.22%.

Consider `S=c1nc(-c2ccccc2)n(CCN2CCOCC2)c2c1CCCC2`, for which the results for the growth inhibition in assay [1] and in assay [2] were -2.79% and 19.1%, respectively. Moreover, in assay [3], the viability increase is -4.18%. In addition, the viability in assay [4] was 92.6%. Besides, in assay [5], the inhibition was 1.71%. Moreover, the RAM network inhibition in assay [6] was 6.76%.

As for `N#Cc1c(-c2ccccc2)cc(-c2ccco2)c(C#N)c1N`, the growth inhibition in assay [1] was -21.9%; in assay [2], -10.5%. For the same compound, in assay [3], the viability increase was -7.79%. The viability in assay [4] is 38.5%. Besides, the inhibition in assay [5] was 1.86%. The RAM network inhibition in assay [6] was 8.41%.

With `CCC(=O)c1cc(F)c(N2CCN(S(=O)(=O)c3ccccc3)CC2)cc1C`, the growth inhibition was -21.4% in assay [1] and 0.885% in assay [2]. Also, the viability increase in assay [3] was 0.77%. Moreover, the viability in assay [4] was 59.2%. The inhibition in assay [5] was 0.65%. Besides, the RAM network inhibition in assay [6] was 1.67%.

On to `CCCCn1c(C(C)NC(=O)c2cccs2)nc2ccccc21` (stereo not given), for which the growth inhibition is -10.5% in assay [1] and -2.79% in assay [2]. Besides, the viability increase in assay [3] was -3.37%. The viability in assay [4] is 89%. Moreover, in assay [5], the inhibition is 1.42%. Besides, in assay [6], the RAM network inhibition is 3.28%.

Turning to `CCCCCn1c(=O)[nH]c2cc(C(=O)NCc3ccc4c(c3)OCO4)ccc2c1=O`, the growth inhibition is -12.1% in assay [1] and -10.7% in assay [2]. In addition, in assay [3], the viability increase was -6.7%. In addition, the viability in assay [4] was 71.2%. Also, the inhibition in assay [5] is 3.82%. In assay [6], the RAM network inhibition is 5.87%.

On to `Cc1ccc(N=C2SCCCN2C(=O)c2ccco2)cc1Cl`, for which the growth inhibition in assay [1] was -10.1%; in assay [2], 4.65%. For the same compound, in assay [3], the viability increase is -5.58%. Further, in assay [4], the viability was 87.6%. In addition, the inhibition in assay [5] was 0.575%. Besides, the RAM network inhibition in assay [6] was 0.78%.

Consider `CC(C)c1ccc(-c2nc(N3CCCC3)nc3n[nH]c(N)c23)cc1`, for which the results for the growth inhibition in assay [1] and in assay [2] were -26.6% and 10.3%, respectively. In assay [3], the viability increase was -5.36%. In addition, the viability in assay [4] is 69.8%. Moreover, in assay [5], the inhibition was 3.83%. In addition, in assay [6], the RAM network inhibition is 10.8%.

For the compound `Cc1cc(C)n2nc(CCc3nc4nc(C)cc(C)n4n3)nc2n1`, the growth inhibition in assay [1] was 3.12%; in assay [2], 4.29%. The viability increase in assay [3] is -1.49%. In assay [4], the viability is 94.8%. For the same compound, in assay [5], the inhibition is 0.62%. The RAM network inhibition in assay [6] is 1.76%.

For the compound `Brc1cc(Br)c2ncnc(N3CCCCC3)c2c1`, the results for the growth inhibition in assay [1] and in assay [2] were -2.35% and -19.5%, respectively. Further, the viability increase in assay [3] was -7.95%. Also, the viability in assay [4] was 15.9% (active). Also, the inhibition in assay [5] is 2.7%. The RAM network inhibition in assay [6] is 2.58%.

Consider `O=C(NCc1ccc(N2CCCC2=O)cc1)c1cn(CCc2ccccc2)nn1`, for which the values for the growth inhibition in assay [1] and in assay [2] were -5.88% and -13.3%, respectively. In addition, in assay [3], the viability increase is 1.6%. In addition, the viability in assay [4] is 95.1%. In addition, the inhibition in assay [5] is 1.7%. In addition, the RAM network inhibition in assay [6] was 7.58%.

Consider `CCN(Cc1ccncc1)C(=O)c1cccc(S(=O)(=O)N2CCOCC2)c1`, for which the growth inhibition in assay [1] was -4.12%; in assay [2], 6.31%. Moreover, the viability increase in assay [3] was -2.89%. Moreover, the viability in assay [4] is 99.1%. Also, the inhibition in assay [5] is 1.07%. Besides, the RAM network inhibition in assay [6] is 9.82%.

On to `Cc1ccc(-c2nc(=S)c3c(n2Cc2ccco2)CC(C)(C)OC3)cc1`, for which the values for the growth inhibition in assay [1] and in assay [2] were -13.2% and 2.99%, respectively. Moreover, the viability increase in assay [3] is -2.16%. The viability in assay [4] was 69.2%. Further, in assay [5], the inhibition is -0.945%. Further, in assay [6], the RAM network inhibition is 3.44%.

As for `CSc1nnc(C2CCCN2)n1C` (stereo not given), the growth inhibition in assay [1] was -16.9%; in assay [2] it was -7.04%. For the same compound, the viability increase in assay [3] is -0.51%. The viability in assay [4] is 90.9%. The inhibition in assay [5] was 2.88%. Moreover, the RAM network inhibition in assay [6] was -0.16%.

For the compound `Nn1c(SCC(=O)NC2CCCCC2)nnc1-c1ccccc1`, the growth inhibition was -25.7% in assay [1] and 8.66% in assay [2]. In addition, in assay [3], the viability increase is -1.37%. In addition, the viability in assay [4] is 98.8%. Besides, in assay [5], the inhibition is 2.28%. Further, the RAM network inhibition in assay [6] was 4.63%.

As to `O=C(COCCOCC(=O)N(c1ccccn1)C1CCCCC1)N(c1ccccn1)C1CCCCC1`, the growth inhibition in assay [1] is -12.8%; in assay [2], -7.35%. Besides, the viability increase in assay [3] is -2.48%. Besides, the viability in assay [4] is 92.3%. Further, the inhibition in assay [5] is 1.31%. In assay [6], the RAM network inhibition was 8.62%.
